Numbered stars: 1 amine (or outer) side, 2 acyl side, 3 side chain; on linkers, the order of the positions; unused ones are H or OH. Bridge positions count the residues as written; N and C are the ends. Square brackets hold non-standard residues; d marks the D form. Peptide text beside a SMILES is read from it. X1 = O=C(CC1(S[*:2])CCCCC1)[*:1]

The first experiment is filed under the species Rattus norvegicus. Nature of the experiment: Antidiuretic potency was evaluated and expressed as effective dose.
Settings: not given
The experiment is classed as functional, Urine. The procedure, abridged:
(§1)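 Antagonism tested in vivo in water-loaded rats under ethanol anesthesia, with ADH as the agonist standard. The effective dose is the antagonist amount that halves the response to agonist. An in vivo pA₂ was estimated by dividing the effective dose by an assumed volume of distribution of 67 mL/kg. Values reported as mean ± SE.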
Consider `CC[C@H](C)[C@@H]1NC(=O)[C@H](Cc2ccccc2)NC(=O)[C@@H](Cc2c[nH]c3ccccc23)NC(=O)CC2(CCCCC2)SSC[C@@H](C(=O)N2CCC[C@H]2C(=O)N[C@@H](CCCN=C(N)N)C(=O)NCC(N)=O)NC(=O)[C@H](CC(N)=O)NC1=O` [listing 1 of 2 here], for which the ED50 was determined as 8.3 nM.

Compound `CC[C@H](C)[C@@H]1NC(=O)[C@H](Cc2ccccc2)NC(=O)[C@@H](Cc2ccccc2)NC(=O)CC2(CCCCC2)SSC[C@@H](C(=O)N2CCC[C@H]2C(=O)N[C@@H](CCCN=C(N)N)C(=O)NCC(N)=O)NC(=O)[C@H](CC(N)=O)NC1=O` ([dF]FINCPRG-NH2; linker N-5 via X1) [listing 1 of 2 here] displayed an ED50 of 0.87 M.

`CC[C@H](C)[C@@H]1NC(=O)[C@@H](Cc2c[nH]c3ccccc23)NC(=O)CC2(CCCCC2)SSC[C@@H](C(=O)N2CCC[C@H]2C(=O)N[C@@H](CCCN=C(N)N)C(=O)NCC(N)=O)NC(=O)[C@H](CC(N)=O)NC(=O)[C@H](CCC(N)=O)NC1=O` ([dW]IQNCPRG-NH2; linker N-5 via X1) [listing 1 of 2 here] had an ED50 of less than 1680 nM.

For the next experiment, the species on record is Rattus norvegicus. Nature of the experiment: Antidiuretic action in water-loaded rats under ethanol anesthesia. The experiment is classed as functional, organism-based. Particulars: Urine, read-out: pA2 (converted). The method in brief:
as §1
For `CC[C@H](C)[C@@H]1NC(=O)[C@H](Cc2ccccc2)NC(=O)[C@@H](Cc2c[nH]c3ccccc23)NC(=O)CC2(CCCCC2)SSC[C@@H](C(=O)N2CCC[C@H]2C(=O)N[C@@H](CCCN=C(N)N)C(=O)NCC(N)=O)NC(=O)[C@H](CC(N)=O)NC1=O` [listing 2 of 2 here], the Kb is 7.94 nM.

For `CC[C@H](C)[C@@H]1NC(=O)[C@H](Cc2ccccc2)NC(=O)[C@@H](Cc2ccccc2)NC(=O)CC2(CCCCC2)SSC[C@@H](C(=O)N2CCC[C@H]2C(=O)N[C@@H](CCCN=C(N)N)C(=O)NCC(N)=O)NC(=O)[C@H](CC(N)=O)NC1=O` ([dF]FINCPRG-NH2; linker N-5 via X1) [listing 2 of 2 here], the Kb is 8.13 nM.

Take `CC[C@H](C)[C@@H]1NC(=O)[C@@H](Cc2c[nH]c3ccccc23)NC(=O)CC2(CCCCC2)SSC[C@@H](C(=O)N2CCC[C@H]2C(=O)N[C@@H](CCCN=C(N)N)C(=O)NCC(N)=O)NC(=O)[C@H](CC(N)=O)NC(=O)[C@H](CCC(N)=O)NC1=O` ([dW]IQNCPRG-NH2; linker N-5 via X1) [listing 2 of 2 here]: the Kb was greater than 1380 nM.

Another experiment is filed under the species Rattus norvegicus. Nature of the experiment: Effective dose (antagonist) that reduces the response to an agonist (oxytocin) by one-half. The experiment is classed as functional.
Settings: not given
The procedure, abridged: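 Isolated estrous rat uterus in Van Dyke-Hastings solution with 0.5 mM Mg²⁺; OT-evoked isometric contractions quantified as integrated peak area. Effective dose taken as molar antagonist concentration halving the agonist response; at least four separate assays.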
For the compound `CC[C@H](C)[C@@H]1NC(=O)[C@@H](Cc2c[nH]c3ccccc23)NC(=O)CC2(CCCCC2)SSC[C@@H](C(=O)N2CCC[C@H]2C(=O)N[C@@H](CCCN=C(N)N)C(=O)NCC(N)=O)NC(=O)[C@H](CC(N)=O)NC(=O)[C@H]([C@@H](C)O)NC1=O` [listing 1 of 2 here], the ED50 amounted to 46.8 nM.

In turn, `CC[C@H](C)[C@@H]1NC(=O)[C@@H](Cc2c[nH]c3ccccc23)NC(=O)CC2(CCCCC2)SSC[C@@H](C(=O)N2CCC[C@H]2C(=O)N[C@@H](CCCN=C(N)N)C(=O)NCC(N)=O)NC(=O)[C@H](CC(N)=O)NC(=O)[C@H](C(C)C)NC1=O` [listing 1 of 2 here] yielded an ED50 of 26.9 nM.

For the compound `CC[C@H](C)[C@@H]1NC(=O)[C@H](Cc2ccccc2)NC(=O)[C@@H](Cc2c[nH]c3ccccc23)NC(=O)CC2(CCCCC2)SSC[C@@H](C(=O)N2CC=C[C@H]2C(=O)N[C@@H](CCCN=C(N)N)C(=O)NCC(N)=O)NC(=O)[C@H](CC(N)=O)NC1=O` [listing 1 of 2 here], the ED50 is 38.6 nM.

`CC[C@H](C)[C@@H]1NC(=O)[C@H]([C@@H](C)CC)NC(=O)[C@@H](Cc2c[nH]c3ccccc23)NC(=O)CC2(CCCCC2)SSC[C@@H](C(=O)N2CCC[C@H]2C(=O)N[C@@H](CCCN=C(N)N)C(=O)NCC(N)=O)NC(=O)[C@H](CC(N)=O)NC1=O` [listing 1 of 2 here] gave an ED50 of 35.3 nM.

For the compound `CC[C@H](C)[C@@H]1NC(=O)[C@H](Cc2ccc(Cl)cc2)NC(=O)[C@@H](Cc2c[nH]c3ccccc23)NC(=O)CC2(CCCCC2)SSC[C@@H](C(=O)N2CCC[C@H]2C(=O)N[C@@H](CCCN=C(N)N)C(=O)NCC(N)=O)NC(=O)[C@H](CC(N)=O)NC1=O` [listing 1 of 2 here], the ED50 stood at 40.2 nM.

`NC(=O)CC[C@@H]1NC(=O)[C@H](Cc2ccccc2)NC(=O)[C@@H](Cc2c[nH]c3ccccc23)NC(=O)CC2(CCCCC2)SSC[C@@H](C(=O)N2CCC[C@H]2C(=O)N[C@@H](CCCN=C(N)N)C(=O)NCC(N)=O)NC(=O)[C@H](CC(N)=O)NC1=O` [listing 1 of 2 here] gave an ED50 of 27 nM.

Consider `CCNC(=O)CNC(=O)[C@H](CCCN=C(N)N)NC(=O)[C@@H]1CCCN1C(=O)[C@@H]1CSSC2(CCCCC2)CC(=O)N[C@H](Cc2c[nH]c3ccccc23)C(=O)N[C@@H](Cc2ccccc2)C(=O)N[C@@H](CCC(N)=O)C(=O)N[C@@H](CC(N)=O)C(=O)N1` [listing 1 of 2 here], for which the ED50 was determined as 32.9 nM.

On to `CC[C@H](C)[C@@H]1NC(=O)[C@H](Cc2ccccc2)NC(=O)[C@@H](Cc2c[nH]c3ccccc23)NC(=O)CC2(CCCCC2)SSC[C@@H](C(=O)N2CCC[C@H]2C(=O)N[C@@H](CCCN=C(N)N)C(=O)NCC(N)=O)NC(=O)[C@H](CC(N)=O)NC1=O` [listing 1 of 2 here], for which the ED50 was found to be 30.9 nM.

Consider `CC[C@H](C)[C@@H]1NC(=O)[C@H](Cc2ccccc2)NC(=O)[C@@H](Cc2ccccc2)NC(=O)CC2(CCCCC2)SSC[C@@H](C(=O)N2CCC[C@H]2C(=O)N[C@@H](CCCN=C(N)N)C(=O)NCC(N)=O)NC(=O)[C@H](CC(N)=O)NC1=O` ([dF]FINCPRG-NH2; linker N-5 via X1) [listing 1 of 2 here], for which the ED50 stood at 46.6 nM.

For the next experiment, the species on record is Rattus norvegicus. The experiment in a line: Competitive antagonist action against oxytocin contractile action in rat uterus(in vitro). The experiment is classed as functional. The conditions noted are these: read-out: pA2 (converted). The procedure, abridged:
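Isolated uteri from rats in natural estrus, incubated in Van Dyke-Hastings solution with 0.5 mM Mg²⁺. Isometric contractions to synthetic OT recorded by force transducer; response quantified by integrating area under peaks. pA₂ determined by Schild method; at least four separate assays per antagonist.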
As for `CC[C@H](C)[C@@H]1NC(=O)[C@@H](Cc2c[nH]c3ccccc23)NC(=O)CC2(CCCCC2)SSC[C@@H](C(=O)N2CCC[C@H]2C(=O)N[C@@H](CCCN=C(N)N)C(=O)NCC(N)=O)NC(=O)[C@H](CC(N)=O)NC(=O)[C@H]([C@@H](C)O)NC1=O` [listing 2 of 2 here], the Kb was 33.1 nM.

Turning to `CC[C@H](C)[C@@H]1NC(=O)[C@@H](Cc2c[nH]c3ccccc23)NC(=O)CC2(CCCCC2)SSC[C@@H](C(=O)N2CCC[C@H]2C(=O)N[C@@H](CCCN=C(N)N)C(=O)NCC(N)=O)NC(=O)[C@H](CC(N)=O)NC(=O)[C@H](C(C)C)NC1=O` [listing 2 of 2 here], the Kb is 26.3 nM.

As to `CC[C@H](C)[C@@H]1NC(=O)[C@H](Cc2ccccc2)NC(=O)[C@@H](Cc2c[nH]c3ccccc23)NC(=O)CC2(CCCCC2)SSC[C@@H](C(=O)N2CC=C[C@H]2C(=O)N[C@@H](CCCN=C(N)N)C(=O)NCC(N)=O)NC(=O)[C@H](CC(N)=O)NC1=O` [listing 2 of 2 here], the Kb was 38 nM.

With `CC[C@H](C)[C@@H]1NC(=O)[C@H]([C@@H](C)CC)NC(=O)[C@@H](Cc2c[nH]c3ccccc23)NC(=O)CC2(CCCCC2)SSC[C@@H](C(=O)N2CCC[C@H]2C(=O)N[C@@H](CCCN=C(N)N)C(=O)NCC(N)=O)NC(=O)[C@H](CC(N)=O)NC1=O` [listing 2 of 2 here], the Kb was 34.7 nM.

As for `CC[C@H](C)[C@@H]1NC(=O)[C@H](Cc2ccc(Cl)cc2)NC(=O)[C@@H](Cc2c[nH]c3ccccc23)NC(=O)CC2(CCCCC2)SSC[C@@H](C(=O)N2CCC[C@H]2C(=O)N[C@@H](CCCN=C(N)N)C(=O)NCC(N)=O)NC(=O)[C@H](CC(N)=O)NC1=O` [listing 2 of 2 here], the Kb is 36.3 nM.

`NC(=O)CC[C@@H]1NC(=O)[C@H](Cc2ccccc2)NC(=O)[C@@H](Cc2c[nH]c3ccccc23)NC(=O)CC2(CCCCC2)SSC[C@@H](C(=O)N2CCC[C@H]2C(=O)N[C@@H](CCCN=C(N)N)C(=O)NCC(N)=O)NC(=O)[C@H](CC(N)=O)NC1=O` [listing 2 of 2 here]: the Kb was 26.3 nM.

With `CCNC(=O)CNC(=O)[C@H](CCCN=C(N)N)NC(=O)[C@@H]1CCCN1C(=O)[C@@H]1CSSC2(CCCCC2)CC(=O)N[C@H](Cc2c[nH]c3ccccc23)C(=O)N[C@@H](Cc2ccccc2)C(=O)N[C@@H](CCC(N)=O)C(=O)N[C@@H](CC(N)=O)C(=O)N1` [listing 2 of 2 here], the Kb was 32.4 nM.

As to `CC[C@H](C)[C@@H]1NC(=O)[C@H](Cc2ccccc2)NC(=O)[C@@H](Cc2c[nH]c3ccccc23)NC(=O)CC2(CCCCC2)SSC[C@@H](C(=O)N2CCC[C@H]2C(=O)N[C@@H](CCCN=C(N)N)C(=O)NCC(N)=O)NC(=O)[C@H](CC(N)=O)NC1=O` [listing 2 of 2 here], the Kb was 30.9 nM.

Turning to `CC[C@H](C)[C@@H]1NC(=O)[C@H](Cc2ccccc2)NC(=O)[C@@H](Cc2ccccc2)NC(=O)CC2(CCCCC2)SSC[C@@H](C(=O)N2CCC[C@H]2C(=O)N[C@@H](CCCN=C(N)N)C(=O)NCC(N)=O)NC(=O)[C@H](CC(N)=O)NC1=O` ([dF]FINCPRG-NH2; linker N-5 via X1) [listing 2 of 2 here], the Kb was 44.7 nM.

These data come from ChEMBL document CHEMBL1125243, “Design of potent oxytocin antagonists featuring D-tryptophan at position 2” (J Med Chem, 1991).
